Bioassay records: PubChem, several laboratories
GalR3 antagonist = antagonists of human GalR3; inhibition, % at 3 µM; HEK293 GalR3-CNG cAMP membrane potential fluorescence; galR3 body fused to GalR1 C-terminus; O60755; 0.44% of 360,000 active; AID 651719;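 active = inhibition above the screen-wide average plus 3 SD, cut at about 13% in these data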;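 note: forskolin and galanin both at EC90 stimulate the cells; cAMP rise reported by CNG channel membrane potential dye signal; 0% = forskolin plus galanin with DMSO and 100% = forskolin alone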
Target sequence (O60755 1-299 limits assumed): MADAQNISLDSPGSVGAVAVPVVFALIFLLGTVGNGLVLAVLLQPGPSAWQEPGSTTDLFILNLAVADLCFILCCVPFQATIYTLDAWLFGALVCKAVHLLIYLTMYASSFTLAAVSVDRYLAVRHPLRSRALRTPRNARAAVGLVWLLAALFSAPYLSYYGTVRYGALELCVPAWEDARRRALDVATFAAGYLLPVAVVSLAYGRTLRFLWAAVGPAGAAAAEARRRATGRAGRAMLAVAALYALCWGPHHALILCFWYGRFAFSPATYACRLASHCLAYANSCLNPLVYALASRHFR
Gli-Sufu block = Gli-Sufu pathway antagonism | Sufu-KO-LIGHT fibroblasts, Gli luciferase reporter luminescence | inhibition, % at 5 µM | 0.74% of 340,000 active | AID 588413;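 active = inhibition above about 55%, limit read from the data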;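 note: 0% = DMSO-treated cells and 100% = wells with medium but no cells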
NR2E3 ag-1 = activates human NR2E3 receptor; CHO-S Gal4-NCOR/VP16-NR2E3 two-hybrid, luciferase; inhibition of corepressor binding, % at 3.98 µM; 0.35% of 360,000 active;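 active = inhibition above the mean of all tested compounds plus 3 SD, cut at about 70% in these data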;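 note: 0% = DMSO with NR2E3 transfected cells and 100% = cells lacking NR2E3 construct; higher means lower luciferase signal from less NR2E3 corepressor binding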
Target sequence (Q9Y5X4 whole entry, looked up, the tested form may be a part): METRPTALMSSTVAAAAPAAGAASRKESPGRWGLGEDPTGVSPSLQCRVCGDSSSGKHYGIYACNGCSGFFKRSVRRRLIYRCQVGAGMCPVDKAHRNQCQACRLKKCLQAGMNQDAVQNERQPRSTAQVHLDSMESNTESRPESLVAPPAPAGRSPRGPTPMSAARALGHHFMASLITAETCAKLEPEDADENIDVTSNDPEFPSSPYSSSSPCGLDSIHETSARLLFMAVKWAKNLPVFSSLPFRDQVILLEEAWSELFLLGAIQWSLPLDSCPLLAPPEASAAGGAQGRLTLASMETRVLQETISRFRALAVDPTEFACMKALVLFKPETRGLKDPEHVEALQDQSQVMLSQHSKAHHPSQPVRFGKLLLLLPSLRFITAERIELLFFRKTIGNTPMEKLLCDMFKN
697 NFkB inh = lowers PMA/ionomycin-induced NF-kB signal in 697 B cells. 697 B-cell NF-kB luciferase reporter, 16 h. 0.33% of 330,000 active. inhibition, % at 4 µM; in the data active = inhibition above about 35%
Jurkat NFkB inh = lowers PMA/ionomycin-induced NF-kB signal in Jurkat cells. 0.53% of 330,000 active. inhibition, % at 4 µM. AID 435003. PMA/ionomycin-induced NF-kB luciferase reporter, luminescence; in the data active = inhibition above about 50%
NR2E3 ag-2 = NR2E3 (human) agonism | Q9Y5X4 | GST-NR2E3/biotin-RetCOR TR-FRET, 1536-well | inhibition of corepressor binding, % at 4.78 µM | 0.12% of 320,000 active;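 active = percent inhibition above the cutoff of mean plus 3 SD of all tested compounds, set per screening campaign, cut at about 20% in these data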;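 note: 0% = DMSO wells and 100% = biotin wells as full block of FRET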
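Assay system: NR2E3–RetCOR corepressor complex. Quantity: 1.35 nM GST-NR2E3. Buffer or medium: pH 7.5 Tris-based buffer. Reagent: biotinylated RetCOR corepressor at 7 nM final. Schedule: 5 h at 4 °C. Detection: TR-FRET, emission read at 617 and 671 nm. Replicates: one well per compound, singlicate testing.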
Gli-Sufu confirm = confirmation of Gli-SUFU pathway antagonists; inhibition, % at 5 µM; Sufu-KO-LIGHT cells, Gli luciferase reporter, luminescence; 40% of 2,500 active; shares compounds with Gli-Sufu block; AID 602428;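 active = mean inhibition at 5 µM reaching about 45%, limit read from the data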;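 note: plate controls were DMSO-treated cells for no effect and wells lacking cells for full effect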
SufuKO cytotox = counter-screen for Gli-SUFU antagonists: cytotoxicity; shares compounds with Gli-Sufu block; Sufu-KO-LIGHT cells cytotoxicity, ATP luminescence; 32% of 2,500 active; cytotoxicity, % at 5 µM;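 active = mean cytotoxicity at 5 µM above about 25%, limit read from the data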;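 note: cells exposed to compound overnight for roughly 16 to 18 hours; plate controls were DMSO wells with cells for no effect and medium without cells for full effect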
Wnt3a counter = counter-screen for Gli-SUFU antagonists: Wnt3a reporter inhibition; shares compounds with Gli-Sufu block; Wnt-LIGHT cells, Wnt3a-driven luciferase reporter, luminescence; inhibition, % at 6.25 µM; 20% of 2,500 active; AID 651995;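 active = mean inhibition above about 25%, limit read from the data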
An asterisk follows results filed as active. Shown are actives, neighbours in structure and some others; about 1.8% of the full set was active somewhere.

Results for COc1ccc(O)c2c(=O)c3c(OC)cc4c(c3oc12)C1C=COC1O4 (configuration not stated) ?
GalR3 antagonist: -6.0; Gli-Sufu block: 60.2*; NR2E3 ag-1: -9.2; 697 NFkB inh: 26.9; Jurkat NFkB inh: 1.0; NR2E3 ag-2: 3.4; Gli-Sufu confirm: 68.6*; SufuKO cytotox: 37.2*; Wnt3a counter: 20.4

What do the screens show for `CN1CN=C(N[N+](=O)[O-])N(Cc2ccco2)C1`?
GalR3 antagonist: -3.1; Gli-Sufu block: -1.5; NR2E3 ag-1: -16.9; 697 NFkB inh: 1.3; Jurkat NFkB inh: 11.4; NR2E3 ag-2: 3.6

What do the screens show for `N[C@@H](Cc1ccccc1)C(=O)N1C[C@H]2C[C@@H](C1)c1cccc(=O)n1C2`?
GalR3 antagonist: -7.8; Gli-Sufu block: 0.9; NR2E3 ag-1: -4.4; 697 NFkB inh: 15.8; Jurkat NFkB inh: -5.7; NR2E3 ag-2: 1.7

What do the screens show for `CCC12CN3CCN(CC(C3)/C1=N/NC(N)=O)C2`?
GalR3 antagonist: -0.1; Gli-Sufu block: 61.4*; NR2E3 ag-1: -29.4; 697 NFkB inh: 0.7; Jurkat NFkB inh: -1.9; NR2E3 ag-2: -3.1; Gli-Sufu confirm: 18.4; SufuKO cytotox: -6.9; Wnt3a counter: 15.0

What do the screens show for `Cn1cccc1/C=C1\C(=O)NC(=O)N(Cc2ccccc2)C1=O`?
GalR3 antagonist: 2.2; Gli-Sufu block: 38.8; NR2E3 ag-1: -18.8; 697 NFkB inh: -65.6; Jurkat NFkB inh: 40.0; NR2E3 ag-2: 0.3

How did COC(=O)C1=C(c2cc3ccccc3o2)C[C@@H]2CC[C@H]1N2C(=O)N1CCC(C)CC1 do in these assays?
GalR3 antagonist: -4.9; Gli-Sufu block: 53.1; NR2E3 ag-1: 14.5; 697 NFkB inh: -2.5; Jurkat NFkB inh: -2.1; NR2E3 ag-2: -3.9; Gli-Sufu confirm: 40.8; SufuKO cytotox: 21.8; Wnt3a counter: -3.4

How did O=[N+]([O-])NC1=NCN(Cc2ccco2)CN1Cc1ccco1 do in these assays?
GalR3 antagonist: -1.1; Gli-Sufu block: 90.9*; NR2E3 ag-1: 24.8; 697 NFkB inh: 14.5; Jurkat NFkB inh: -9.4; NR2E3 ag-2: -1.5; Gli-Sufu confirm: 13.7; SufuKO cytotox: 16.0; Wnt3a counter: -8.0

Results for CC1=CP(=O)(Oc2ccc([N+](=O)[O-])cc2)CC1 (configuration not stated) ?
GalR3 antagonist: -2.9; NR2E3 ag-1: -9.7

How did Cc1cc(/C=C2\C(=O)NC(=O)N(C)C2=O)c(C)n1-c1ccc2c(c1)OCO2 do in these assays?
GalR3 antagonist: -1.8; Gli-Sufu block: 68.9*; NR2E3 ag-1: -2.4; 697 NFkB inh: 7.4; Jurkat NFkB inh: 17.0; NR2E3 ag-2: 2.7; Gli-Sufu confirm: 23.1; SufuKO cytotox: -1.0; Wnt3a counter: -19.9

How did COc1ccc(-n2c(O)c(C(C)=NCCc3c[nH]c4ccccc34)c(=O)[nH]c2=O)cc1 do in these assays?
GalR3 antagonist: -4.3; Gli-Sufu block: 0.9; NR2E3 ag-1: -19.1; 697 NFkB inh: 0.1; Jurkat NFkB inh: 12.5; NR2E3 ag-2: 1.9

What do the screens show for `CCCCCCn1c(=O)c(C(=O)Nc2cnccn2)c(O)c2ccccc21`?
GalR3 antagonist: -4.8; Gli-Sufu block: 78.5*; NR2E3 ag-1: -16.4; 697 NFkB inh: -16.3; Jurkat NFkB inh: -17.3; NR2E3 ag-2: 1.1; Gli-Sufu confirm: 78.6*; SufuKO cytotox: -6.8; Wnt3a counter: 29.8*

How did CC12CN3CCN(CC(C3)/C1=N/NC(N)=O)C2 do in these assays?
GalR3 antagonist: -5.1; Gli-Sufu block: -3.1; NR2E3 ag-1: -13.4; 697 NFkB inh: -1.8; Jurkat NFkB inh: -10.8; NR2E3 ag-2: 0.4

How did Cn1c(NN=O)nc2ccccc21 do in these assays?
GalR3 antagonist: 2.1; Gli-Sufu block: 82.8*; NR2E3 ag-1: -24.8; 697 NFkB inh: -1.6; Jurkat NFkB inh: 21.5; NR2E3 ag-2: 2.0; Gli-Sufu confirm: 37.0; SufuKO cytotox: 23.0; Wnt3a counter: 12.5

How did NCCCC(=O)OC1N=C(c2ccccc2Cl)c2cc(Br)ccc2NC1=O (configuration not stated) do in these assays?
GalR3 antagonist: -5.5; Gli-Sufu block: -5.6; NR2E3 ag-1: -40.2; 697 NFkB inh: 0.7; Jurkat NFkB inh: -23.4; NR2E3 ag-2: 1.4

How did CNC(=O)O/N=C/c1nn(C(=O)C(C)(C)C)cc1Br do in these assays?
GalR3 antagonist: -2.8; Gli-Sufu block: 9.6; NR2E3 ag-1: 21.6; 697 NFkB inh: 12.9; Jurkat NFkB inh: 10.9; NR2E3 ag-2: 1.2

Results for Cc1ccc(-c2cc(-c3ccc(C)cc3)[n+](C)o2)cc1 ?
GalR3 antagonist: -7.4; Gli-Sufu block: 82.7*; NR2E3 ag-1: -16.2; NR2E3 ag-2: -8.3; Gli-Sufu confirm: 86.2*; SufuKO cytotox: 30.1*; Wnt3a counter: 36.2*

How did CC(=O)c1cn(CCCOc2ccccc2)c2ccccc12 do in these assays?
GalR3 antagonist: -3.3; Gli-Sufu block: 50.3; NR2E3 ag-1: 6.0; 697 NFkB inh: -22.8; Jurkat NFkB inh: 10.1; NR2E3 ag-2: 6.2; Gli-Sufu confirm: 18.9; SufuKO cytotox: 7.1; Wnt3a counter: -7.5

What do the screens show for `CCCCCc1nc2c(c(=O)c3ccccc3n2C)c(=O)n1C1CCCCCC1`?
GalR3 antagonist: -3.7; Gli-Sufu block: 51.5; NR2E3 ag-1: -12.2; 697 NFkB inh: 6.7; Jurkat NFkB inh: 8.7; NR2E3 ag-2: -4.1; Gli-Sufu confirm: 36.5; SufuKO cytotox: 23.9; Wnt3a counter: -7.0

How did CC(C)NC(C)Cc1ccc(I)cc1 (configuration not stated) do in these assays?
GalR3 antagonist: -3.0; Gli-Sufu block: 4.5; NR2E3 ag-1: -20.0; 697 NFkB inh: 9.1; Jurkat NFkB inh: 8.9; NR2E3 ag-2: 2.7

How did Cn1cccc1/C=C1/C(=O)NC(=O)N(Cc2ccccc2)C1=O do in these assays?
GalR3 antagonist: 4.5; Gli-Sufu block: 52.7; NR2E3 ag-1: -2.5; 697 NFkB inh: -53.7; Jurkat NFkB inh: 15.6; NR2E3 ag-2: 2.3; Gli-Sufu confirm: 45.1*; SufuKO cytotox: 38.4*; Wnt3a counter: 26.0*

What do the screens show for `COc1cc2c3c(c1OC)Oc1ccc(cc1)C[C@H]1c4c(cc(OC)c(OC)c4Oc4ccc(cc4)C[C@@H]3N(C)CC2)CCN1C`?
GalR3 antagonist: -6.6; Gli-Sufu block: 64.7*; NR2E3 ag-1: -15.3; 697 NFkB inh: -27.3; Jurkat NFkB inh: 8.5; Gli-Sufu confirm: 20.4; SufuKO cytotox: -4.6; Wnt3a counter: -0.6

What do the screens show for `Cc1cc(C=C2C(=O)NC(=O)NC2=O)c(C)n1-c1ccc2c(c1)OCO2`?
GalR3 antagonist: -0.5; Gli-Sufu block: 1.2; NR2E3 ag-1: -5.9; 697 NFkB inh: 1.8; Jurkat NFkB inh: 8.4; NR2E3 ag-2: -1.2
